Assay results published in ChEMBL document CHEMBL5030531, “Synthetic Glycolipids as Molecular Vaccine Adjuvants: Mechanism of Action in Human Cells and In Vivo Activity” (J Med Chem, 2021).
Activity calls are given as the source filed them.

Tests used:
[1] = test system: HEK-Blue hTLR4; experiment: Activation of AP-1 in LPS-stimulated HEK-Blue hTLR4 cells assessed as increase in release of SEAP reporter protein level at 0.1 to 25 uM incubated for 18 hrs by QUANTI-blue assay; type: cell-based; settings: Homo sapiens, dose 0.1-25 µM
Method in brief: (§1)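 HEK-Blue hTLR4 cells (HEK293 with CD14, TLR4, MD-2 and NF-κB/AP-1-driven SEAP) in DMEM/10% FBS, seeded overnight (37 °C, 5% CO2), washed, then exposed to compound 0.1–25 μM in fresh medium for 18 h. SEAP in supernatant read with QUANTI-Blue substrate (0.5–4 h, RT) at OD 630 nm. Normalized to 100 ng/mL S. minnesota smooth LPS; mean percentage of three independent experiments.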

[2] = molecular target: Nuclear factor NF-kappa-B complex (Homo sapiens) (UniProt Q00653+P19838+Q04206); experiment: Activation of NF-kappaB in LPS-stimulated HEK-Blue hTLR4 cells assessed as increase in release of SEAP reporter protein level at 0.1 to 25 uM incubated for 18 hrs by QUANTI-blue assay; type: cell-based; settings: dose 0.1-25 µM; method in brief: as §1
[3] = molecular target: Toll-like receptor 4 (Homo sapiens) (UniProt O00206); experiment: Antagonist activity at human TLR4 in LPS-stimulated HEK-Blue hTLR4 cells assessed as inhibition of LPS-induced SEAP production at 0.1 to 25 uM incubated for 18 hrs by QUANTI-blue assay; settings: dose 0.1-25 µM

Measured: Activity

Toll-like receptor 4 (Homo sapiens), sequence (O00206 whole entry): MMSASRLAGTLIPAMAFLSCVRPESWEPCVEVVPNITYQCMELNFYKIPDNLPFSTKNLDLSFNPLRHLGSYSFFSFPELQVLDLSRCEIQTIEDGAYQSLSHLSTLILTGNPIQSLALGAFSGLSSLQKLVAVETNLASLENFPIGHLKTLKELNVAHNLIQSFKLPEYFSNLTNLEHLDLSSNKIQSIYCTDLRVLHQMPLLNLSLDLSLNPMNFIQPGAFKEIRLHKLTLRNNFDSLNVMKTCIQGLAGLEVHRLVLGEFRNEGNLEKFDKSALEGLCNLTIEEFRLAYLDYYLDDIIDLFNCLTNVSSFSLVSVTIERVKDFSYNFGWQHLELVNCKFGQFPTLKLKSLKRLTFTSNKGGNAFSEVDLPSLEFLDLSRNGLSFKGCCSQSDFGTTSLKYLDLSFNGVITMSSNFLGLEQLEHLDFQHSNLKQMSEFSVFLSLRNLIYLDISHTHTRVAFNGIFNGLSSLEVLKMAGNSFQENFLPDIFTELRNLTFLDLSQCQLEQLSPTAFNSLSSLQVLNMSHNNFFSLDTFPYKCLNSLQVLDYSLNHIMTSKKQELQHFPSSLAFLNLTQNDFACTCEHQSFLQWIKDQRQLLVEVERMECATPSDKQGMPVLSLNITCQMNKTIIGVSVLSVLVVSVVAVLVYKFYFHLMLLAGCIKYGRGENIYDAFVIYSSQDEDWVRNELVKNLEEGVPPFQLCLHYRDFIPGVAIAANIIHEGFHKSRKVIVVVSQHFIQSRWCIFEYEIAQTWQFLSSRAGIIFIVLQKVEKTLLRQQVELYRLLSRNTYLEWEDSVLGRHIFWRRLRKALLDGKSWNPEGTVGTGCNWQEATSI
Nuclear factor NF-kappa-B complex (Homo sapiens), sequence (P19838 whole entry, looked up): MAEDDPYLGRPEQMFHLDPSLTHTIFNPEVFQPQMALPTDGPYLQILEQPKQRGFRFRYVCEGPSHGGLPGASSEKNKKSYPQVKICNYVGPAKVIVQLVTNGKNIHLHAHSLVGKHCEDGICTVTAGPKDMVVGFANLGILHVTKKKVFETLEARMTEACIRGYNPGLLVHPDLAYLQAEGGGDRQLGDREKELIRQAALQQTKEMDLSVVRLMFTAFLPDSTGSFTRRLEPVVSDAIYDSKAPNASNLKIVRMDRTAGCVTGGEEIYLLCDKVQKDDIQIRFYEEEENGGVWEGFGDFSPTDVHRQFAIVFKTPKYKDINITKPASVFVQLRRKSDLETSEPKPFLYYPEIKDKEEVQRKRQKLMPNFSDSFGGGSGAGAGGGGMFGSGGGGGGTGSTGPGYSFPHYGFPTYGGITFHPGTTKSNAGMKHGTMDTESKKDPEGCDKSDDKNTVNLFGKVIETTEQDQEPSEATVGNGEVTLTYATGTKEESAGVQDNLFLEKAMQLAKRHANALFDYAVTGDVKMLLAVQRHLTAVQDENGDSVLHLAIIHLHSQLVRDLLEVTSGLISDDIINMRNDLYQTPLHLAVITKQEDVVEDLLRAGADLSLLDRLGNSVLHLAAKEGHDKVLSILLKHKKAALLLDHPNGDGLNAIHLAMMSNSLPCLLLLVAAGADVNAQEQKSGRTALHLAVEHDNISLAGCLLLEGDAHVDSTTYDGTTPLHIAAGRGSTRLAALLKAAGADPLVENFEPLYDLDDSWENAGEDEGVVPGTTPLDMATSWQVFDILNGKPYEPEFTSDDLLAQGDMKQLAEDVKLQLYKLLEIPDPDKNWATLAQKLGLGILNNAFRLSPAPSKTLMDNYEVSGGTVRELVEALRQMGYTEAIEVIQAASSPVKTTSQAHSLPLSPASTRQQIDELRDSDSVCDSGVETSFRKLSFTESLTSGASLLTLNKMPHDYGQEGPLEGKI
Nuclear factor NF-kappa-B complex (Homo sapiens), sequence (Q00653 whole entry, looked up): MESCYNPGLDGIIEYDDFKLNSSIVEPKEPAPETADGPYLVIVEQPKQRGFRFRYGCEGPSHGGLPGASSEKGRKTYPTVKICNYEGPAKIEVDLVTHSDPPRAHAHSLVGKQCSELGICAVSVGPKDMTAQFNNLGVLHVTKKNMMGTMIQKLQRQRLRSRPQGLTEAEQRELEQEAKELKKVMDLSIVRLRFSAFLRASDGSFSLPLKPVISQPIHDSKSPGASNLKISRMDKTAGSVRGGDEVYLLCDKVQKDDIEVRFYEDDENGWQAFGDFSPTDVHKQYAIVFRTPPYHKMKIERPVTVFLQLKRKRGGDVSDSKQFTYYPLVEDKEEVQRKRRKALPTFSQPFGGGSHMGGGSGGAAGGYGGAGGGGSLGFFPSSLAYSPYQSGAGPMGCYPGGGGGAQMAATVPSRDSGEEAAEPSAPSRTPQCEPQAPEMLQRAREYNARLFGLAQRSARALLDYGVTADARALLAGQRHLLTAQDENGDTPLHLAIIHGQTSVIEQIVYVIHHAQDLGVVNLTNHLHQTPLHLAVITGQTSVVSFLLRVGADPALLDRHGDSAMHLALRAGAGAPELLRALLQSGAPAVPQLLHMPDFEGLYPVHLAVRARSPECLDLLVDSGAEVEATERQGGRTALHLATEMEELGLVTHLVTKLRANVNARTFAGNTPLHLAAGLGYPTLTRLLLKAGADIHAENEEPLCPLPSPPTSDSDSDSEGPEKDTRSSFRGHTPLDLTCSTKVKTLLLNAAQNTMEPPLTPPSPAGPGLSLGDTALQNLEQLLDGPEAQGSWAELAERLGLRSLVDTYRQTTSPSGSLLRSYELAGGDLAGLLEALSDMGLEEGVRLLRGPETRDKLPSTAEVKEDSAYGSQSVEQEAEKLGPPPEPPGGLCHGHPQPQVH
Nuclear factor NF-kappa-B complex (Homo sapiens), sequence (Q04206 whole entry, looked up): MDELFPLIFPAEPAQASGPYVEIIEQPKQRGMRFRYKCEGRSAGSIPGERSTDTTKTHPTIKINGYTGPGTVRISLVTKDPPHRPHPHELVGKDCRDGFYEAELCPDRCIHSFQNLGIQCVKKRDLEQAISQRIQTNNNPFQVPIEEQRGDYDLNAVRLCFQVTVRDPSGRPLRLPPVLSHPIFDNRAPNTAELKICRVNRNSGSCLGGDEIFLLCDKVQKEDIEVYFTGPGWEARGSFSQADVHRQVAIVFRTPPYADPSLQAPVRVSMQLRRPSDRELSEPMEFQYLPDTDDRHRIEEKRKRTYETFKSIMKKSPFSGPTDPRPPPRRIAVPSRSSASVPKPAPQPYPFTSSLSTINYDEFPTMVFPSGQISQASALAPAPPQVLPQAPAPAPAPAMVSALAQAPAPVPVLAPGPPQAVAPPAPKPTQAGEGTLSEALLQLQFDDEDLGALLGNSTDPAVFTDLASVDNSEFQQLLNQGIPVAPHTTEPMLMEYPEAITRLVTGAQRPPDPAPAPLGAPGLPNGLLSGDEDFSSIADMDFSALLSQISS

CCCCCCCCCCCCCC(=O)N[C@H]1[C@@H](OP(=O)(O)O)O[C@H](COP(=O)(O)O)[C@@H](OC(=O)CCCCCCCCCCCCC)[C@@H]1OC(=O)CCCCCCCCCCCCC
inactive: all assays above
